Assay results: ChEMBL document CHEMBL1681705, “Optimisation of ITK inhibitors through successive iterative design cycles” (Bioorg Med Chem Lett, 2011)

Legend:
[1] = molecular target: T1, Dual specificity mitogen-activated protein kinase kinase 7 (Homo sapiens) (UniProt O14733); test: Inhibition of MKK7beta at 1 uM
T1 sequence (whole entry): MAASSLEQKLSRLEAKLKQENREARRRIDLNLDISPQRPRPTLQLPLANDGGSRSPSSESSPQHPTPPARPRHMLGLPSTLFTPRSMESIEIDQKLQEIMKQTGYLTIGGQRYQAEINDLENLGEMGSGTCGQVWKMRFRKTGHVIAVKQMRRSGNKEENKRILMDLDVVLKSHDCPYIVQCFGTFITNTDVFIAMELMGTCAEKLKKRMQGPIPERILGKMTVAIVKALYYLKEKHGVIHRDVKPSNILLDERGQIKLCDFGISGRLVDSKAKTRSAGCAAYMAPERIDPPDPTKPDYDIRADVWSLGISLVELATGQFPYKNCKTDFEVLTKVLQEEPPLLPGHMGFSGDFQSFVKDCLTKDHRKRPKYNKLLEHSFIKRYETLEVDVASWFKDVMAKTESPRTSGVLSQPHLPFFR
Method in brief: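 Single-point screen within a 108-kinase selectivity panel. Each kinase was tested with inhibitor at 0.1 and 1.0 micromolar, and activity was recorded as percent inhibition.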

[2] = Inhibition of JNK2a2 at 0.1 uM; conditions: values are per cent of control
[3] = molecular target: Tyrosine-protein kinase CSK (Homo sapiens) (UniProt P41240); test: Inhibition of CSK at 0.1 uM; values are per cent of control
Tyrosine-protein kinase CSK (Homo sapiens), sequence (P41240 2-450 limits assumed): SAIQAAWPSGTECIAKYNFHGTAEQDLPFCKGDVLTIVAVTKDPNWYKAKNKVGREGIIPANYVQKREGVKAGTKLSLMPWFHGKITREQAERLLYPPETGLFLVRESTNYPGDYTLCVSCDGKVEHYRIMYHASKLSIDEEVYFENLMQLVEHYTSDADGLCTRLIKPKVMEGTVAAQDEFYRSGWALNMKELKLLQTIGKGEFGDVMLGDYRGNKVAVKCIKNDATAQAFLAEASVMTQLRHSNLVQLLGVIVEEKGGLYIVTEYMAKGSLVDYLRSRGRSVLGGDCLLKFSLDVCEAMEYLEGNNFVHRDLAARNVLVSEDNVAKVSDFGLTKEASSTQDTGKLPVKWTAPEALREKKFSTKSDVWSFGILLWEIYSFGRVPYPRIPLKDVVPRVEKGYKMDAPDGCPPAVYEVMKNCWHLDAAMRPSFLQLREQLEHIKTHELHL

[4] = molecular target: Serine/threonine-protein kinase PLK2 (Homo sapiens) (UniProt Q9NYY3); test: Inhibition of Snk at 0.1 uM; values are per cent of control
Serine/threonine-protein kinase PLK2 (Homo sapiens), sequence (Q9NYY3 whole entry, looked up): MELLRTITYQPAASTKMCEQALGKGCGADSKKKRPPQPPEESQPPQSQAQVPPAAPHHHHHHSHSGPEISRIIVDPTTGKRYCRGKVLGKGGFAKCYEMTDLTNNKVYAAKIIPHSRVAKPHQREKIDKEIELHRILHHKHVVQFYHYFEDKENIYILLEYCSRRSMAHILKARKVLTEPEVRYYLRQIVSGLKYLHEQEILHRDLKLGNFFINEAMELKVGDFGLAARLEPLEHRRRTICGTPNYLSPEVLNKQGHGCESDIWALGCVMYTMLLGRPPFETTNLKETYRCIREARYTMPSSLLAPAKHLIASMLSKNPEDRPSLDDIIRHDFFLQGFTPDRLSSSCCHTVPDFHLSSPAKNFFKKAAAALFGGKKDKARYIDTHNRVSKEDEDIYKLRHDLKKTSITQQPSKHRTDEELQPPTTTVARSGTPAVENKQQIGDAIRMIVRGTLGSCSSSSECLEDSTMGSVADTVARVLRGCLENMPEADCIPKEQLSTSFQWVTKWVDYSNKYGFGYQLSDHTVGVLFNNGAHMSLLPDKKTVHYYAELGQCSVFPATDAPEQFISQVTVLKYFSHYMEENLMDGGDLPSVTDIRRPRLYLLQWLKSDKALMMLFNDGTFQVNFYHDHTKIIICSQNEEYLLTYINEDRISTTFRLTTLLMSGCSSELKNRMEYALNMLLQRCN

[5] = molecular target: T2, Ephrin type-B receptor 1 (Homo sapiens) (UniProt P54762); test: Inhibition of EphB1 at 1 uM; values are per cent of control
T2 sequence (whole entry): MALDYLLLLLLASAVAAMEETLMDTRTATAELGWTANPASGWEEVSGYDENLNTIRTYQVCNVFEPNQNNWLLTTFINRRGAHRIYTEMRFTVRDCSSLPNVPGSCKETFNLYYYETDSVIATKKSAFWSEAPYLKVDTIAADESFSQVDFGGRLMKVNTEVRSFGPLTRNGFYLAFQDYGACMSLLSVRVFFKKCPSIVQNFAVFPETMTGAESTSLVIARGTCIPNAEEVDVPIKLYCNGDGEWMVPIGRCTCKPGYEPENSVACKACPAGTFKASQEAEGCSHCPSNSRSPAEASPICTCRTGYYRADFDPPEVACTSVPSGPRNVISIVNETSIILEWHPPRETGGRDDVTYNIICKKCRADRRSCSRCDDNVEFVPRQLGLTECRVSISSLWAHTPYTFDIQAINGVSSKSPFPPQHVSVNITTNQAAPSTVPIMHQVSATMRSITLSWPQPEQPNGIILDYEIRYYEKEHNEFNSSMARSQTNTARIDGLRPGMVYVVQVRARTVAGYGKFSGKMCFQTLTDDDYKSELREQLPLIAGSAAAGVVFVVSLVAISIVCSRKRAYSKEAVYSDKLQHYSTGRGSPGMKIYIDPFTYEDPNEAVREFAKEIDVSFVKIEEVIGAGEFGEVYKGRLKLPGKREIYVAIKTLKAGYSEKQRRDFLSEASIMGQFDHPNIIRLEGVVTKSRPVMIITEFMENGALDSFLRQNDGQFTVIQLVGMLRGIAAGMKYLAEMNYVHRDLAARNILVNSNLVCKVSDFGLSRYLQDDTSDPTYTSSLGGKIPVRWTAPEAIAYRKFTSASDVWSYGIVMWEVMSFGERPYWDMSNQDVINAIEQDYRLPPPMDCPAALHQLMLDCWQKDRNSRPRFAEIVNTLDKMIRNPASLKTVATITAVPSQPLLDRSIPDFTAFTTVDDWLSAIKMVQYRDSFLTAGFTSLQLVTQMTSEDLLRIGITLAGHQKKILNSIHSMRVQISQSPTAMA

[6] = molecular target: Serine/threonine-protein kinase MARK1 (Homo sapiens) (UniProt Q9P0L2); test: Inhibition of MARK1 at 1 uM; values are per cent of control
Serine/threonine-protein kinase MARK1 (Homo sapiens), sequence (Q9P0L2 whole entry, looked up): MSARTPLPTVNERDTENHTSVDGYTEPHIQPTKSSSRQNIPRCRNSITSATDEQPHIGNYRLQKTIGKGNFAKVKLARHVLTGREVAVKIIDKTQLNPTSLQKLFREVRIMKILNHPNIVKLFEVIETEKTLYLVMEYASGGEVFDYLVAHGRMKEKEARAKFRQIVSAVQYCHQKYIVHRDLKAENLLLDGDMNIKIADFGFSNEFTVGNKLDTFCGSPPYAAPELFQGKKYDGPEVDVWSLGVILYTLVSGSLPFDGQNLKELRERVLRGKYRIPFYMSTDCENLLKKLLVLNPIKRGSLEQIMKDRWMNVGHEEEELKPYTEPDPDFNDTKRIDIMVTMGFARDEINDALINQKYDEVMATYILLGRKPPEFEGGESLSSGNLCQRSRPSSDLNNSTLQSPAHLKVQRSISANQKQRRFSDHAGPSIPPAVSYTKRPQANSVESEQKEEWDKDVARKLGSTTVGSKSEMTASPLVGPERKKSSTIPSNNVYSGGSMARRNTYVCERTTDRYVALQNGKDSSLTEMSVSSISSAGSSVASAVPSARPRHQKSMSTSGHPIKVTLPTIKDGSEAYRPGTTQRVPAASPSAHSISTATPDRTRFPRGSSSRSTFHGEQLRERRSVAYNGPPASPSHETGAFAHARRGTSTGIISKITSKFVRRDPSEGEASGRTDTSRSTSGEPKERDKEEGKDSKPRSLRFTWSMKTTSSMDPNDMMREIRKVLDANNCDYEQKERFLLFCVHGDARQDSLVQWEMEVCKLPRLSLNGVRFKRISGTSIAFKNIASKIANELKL

[7] = molecular target: Epidermal growth factor receptor (Homo sapiens) (UniProt P00533); test: Inhibition of EGFR at 0.1 uM; values are per cent of control
Epidermal growth factor receptor (Homo sapiens), sequence (P00533 whole entry): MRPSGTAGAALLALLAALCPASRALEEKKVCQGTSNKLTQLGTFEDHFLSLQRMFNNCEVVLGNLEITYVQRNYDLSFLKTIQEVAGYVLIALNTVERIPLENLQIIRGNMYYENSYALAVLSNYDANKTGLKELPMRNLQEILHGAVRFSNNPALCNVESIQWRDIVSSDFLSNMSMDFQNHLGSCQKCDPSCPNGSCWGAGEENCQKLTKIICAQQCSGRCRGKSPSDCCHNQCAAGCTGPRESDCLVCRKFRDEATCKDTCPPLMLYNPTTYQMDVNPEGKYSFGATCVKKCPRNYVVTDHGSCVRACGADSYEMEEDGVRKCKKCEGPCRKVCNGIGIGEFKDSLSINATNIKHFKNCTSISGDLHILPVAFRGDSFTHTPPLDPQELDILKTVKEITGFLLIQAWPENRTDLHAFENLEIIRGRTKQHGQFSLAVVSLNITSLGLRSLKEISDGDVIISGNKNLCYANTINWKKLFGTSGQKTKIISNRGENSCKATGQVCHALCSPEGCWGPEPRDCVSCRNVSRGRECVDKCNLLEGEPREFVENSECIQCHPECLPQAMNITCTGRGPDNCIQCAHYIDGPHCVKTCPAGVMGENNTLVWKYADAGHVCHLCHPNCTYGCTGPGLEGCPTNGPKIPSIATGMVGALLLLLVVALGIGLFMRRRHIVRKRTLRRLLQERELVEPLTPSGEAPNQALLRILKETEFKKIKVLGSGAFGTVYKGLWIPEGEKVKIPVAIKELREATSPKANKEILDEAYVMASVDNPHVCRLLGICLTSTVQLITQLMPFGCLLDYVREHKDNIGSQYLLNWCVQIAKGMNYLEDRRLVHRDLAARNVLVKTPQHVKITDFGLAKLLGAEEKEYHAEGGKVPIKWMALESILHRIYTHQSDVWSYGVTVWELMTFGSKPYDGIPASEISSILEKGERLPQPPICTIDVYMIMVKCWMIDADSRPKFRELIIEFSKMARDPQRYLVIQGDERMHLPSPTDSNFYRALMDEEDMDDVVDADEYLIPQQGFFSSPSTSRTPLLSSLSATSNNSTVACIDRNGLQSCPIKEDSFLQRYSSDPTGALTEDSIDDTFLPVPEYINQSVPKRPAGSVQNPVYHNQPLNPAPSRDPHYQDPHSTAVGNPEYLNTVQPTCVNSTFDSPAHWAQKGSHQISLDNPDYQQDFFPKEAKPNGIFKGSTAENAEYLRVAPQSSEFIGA

[8] = molecular target: T3, Tyrosine-protein kinase JAK3 (Homo sapiens) (UniProt P52333); test: Inhibition of JAK3 at 0.1 uM; values are per cent of control
T3 sequence (whole entry): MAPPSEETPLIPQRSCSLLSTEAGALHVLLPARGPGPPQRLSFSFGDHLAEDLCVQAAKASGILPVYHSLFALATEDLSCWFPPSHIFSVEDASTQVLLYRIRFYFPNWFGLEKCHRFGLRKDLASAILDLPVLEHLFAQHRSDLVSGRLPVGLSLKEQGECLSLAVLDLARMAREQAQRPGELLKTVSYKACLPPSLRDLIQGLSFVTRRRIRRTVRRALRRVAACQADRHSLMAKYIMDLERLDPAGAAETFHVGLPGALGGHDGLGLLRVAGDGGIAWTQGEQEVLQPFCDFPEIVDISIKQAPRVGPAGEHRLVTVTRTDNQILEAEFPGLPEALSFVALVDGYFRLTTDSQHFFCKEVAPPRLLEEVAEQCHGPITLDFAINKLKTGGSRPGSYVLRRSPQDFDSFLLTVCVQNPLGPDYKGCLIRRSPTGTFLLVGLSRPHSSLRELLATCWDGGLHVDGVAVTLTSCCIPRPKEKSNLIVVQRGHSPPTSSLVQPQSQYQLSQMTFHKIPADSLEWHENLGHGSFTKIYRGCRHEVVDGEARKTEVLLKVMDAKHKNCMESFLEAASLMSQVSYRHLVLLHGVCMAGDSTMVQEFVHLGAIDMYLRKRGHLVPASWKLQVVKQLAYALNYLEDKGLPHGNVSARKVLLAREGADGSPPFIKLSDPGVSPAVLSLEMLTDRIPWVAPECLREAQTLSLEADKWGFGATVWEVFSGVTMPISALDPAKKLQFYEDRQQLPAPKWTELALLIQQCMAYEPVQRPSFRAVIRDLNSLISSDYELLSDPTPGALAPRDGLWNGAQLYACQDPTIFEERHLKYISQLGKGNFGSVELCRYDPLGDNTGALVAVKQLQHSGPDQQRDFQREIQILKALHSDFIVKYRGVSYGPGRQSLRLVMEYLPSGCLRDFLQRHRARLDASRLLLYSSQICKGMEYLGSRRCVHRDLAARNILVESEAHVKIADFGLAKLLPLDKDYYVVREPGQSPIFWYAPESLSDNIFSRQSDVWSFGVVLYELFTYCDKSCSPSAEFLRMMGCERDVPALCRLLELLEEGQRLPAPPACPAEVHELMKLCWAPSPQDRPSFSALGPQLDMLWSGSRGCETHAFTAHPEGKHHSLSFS

Row | inhibition [1] | residual activity [2] | residual activity [3] | residual activity [4] | residual activity [5] | residual activity [6] | residual activity [7] | residual activity [8] | SMILES
1 | 95% | 93% | 105% | 78% | 12% | 21% | 28% | 52% | Cc1ccc2cc(-c3n[nH]c4ccc(NC5CCN(Cc6ccccc6)CC5)cc34)[nH]c2c1
2 | 52% | 103% | 107% | 90% | 5% | 0% | 94% | 25% | Cc1ccc2cc(-c3n[nH]c4ccc(NC5CCNC5)cc34)[nH]c2c1 (stereo unspecified)
